# Source: publication PMC5598529 (Toxicology Reports, 2014)
# Entries after “also recorded” stand apart in the source; their conditions may differ.
# Test system: Caco-2 cell monolayer
# Assay: Phenol red diffusion
# Assay type: cell-based, human
# Conditions: 1-25 μM, day 10, vs control
# Summary of the method: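 Monolayers were grown on collagen-coated Transwells (2.5 × 10^5 cells/well) for 4 days. Then 1, 5, 10 or 25 μM test compound or 0.1% DMSO was added to both compartments in 4% FBS medium, renewed every 2 days. At day 10, phenol red medium was placed apically and phenol red-free medium basolaterally. Apical-to-basolateral diffusion over 4 h was read at 560 nm and expressed as percent diffusion.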
row,SMILES,"Apparent permeability (J10) (phenol red diffusion), direction of effect"
1,"COP(=S)(OC)Oc1ccc([N+](=O)[O-])c(C)c1 [FNT, fenitrothion]",increase of the apparent permeability
2,"O=C(NC(=O)c1c(F)cccc1F)Nc1cc(Cl)c(F)c(Cl)c1F [TBZ, teflubenzuron]",increase of the apparent permeability

# Test system: glutathione peroxidase (GPx) activity in Caco-2 cells
# Assay: Antioxidant enzyme assay: glutathione peroxidase
# Assay type: cell-based, human
# Conditions: 10 days, 1, 5, 10 and 25 μM, vs control
# Summary of the method: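 GPx activity was measured in Caco-2 exposed to 1–25 μM test compound or vehicle for 10 days. Cells were sonicated in 50 mM phosphate pH 7 with 1 mM EDTA and the 105,000 × g supernatant was used. The assay was coupled to glutathione reductase with H2O2 and NADPH, and NADPH loss was followed at 340 nm. Specific activity is given as % of control.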
row,SMILES,GPx activity
1,"COP(=S)(OC)Oc1ccc([N+](=O)[O-])c(C)c1 [FNT, fenitrothion]",increase
2,"N#Cc1nn(-c2c(Cl)cc(C(F)(F)F)cc2Cl)c(N)c1[S+]([O-])C(F)(F)F (centres unmarked) [FPN, fipronil]",increase
3,"O=C(NC(=O)c1c(F)cccc1F)Nc1cc(Cl)c(F)c(Cl)c1F [TBZ, teflubenzuron]",no change

# Test system: Caco-2 cells
# Assay: Detection of apoptosis and necrosis by Hoechst 33342 and PI staining
# Assay type: cell-based, human
# Conditions: 25 μM, 48 h, vs control
# Summary of the method: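 Cells were seeded at 1.25 × 10^5/well. After 20 h they received 25 μM test compound, alone or as an equimolar mixture, for 48 h. They were stained with Hoechst 33342 (5 μg/ml) plus PI (1 μg/ml) for 30 min at 37 °C in the dark, then washed. Normal, apoptotic and necrotic cells were counted in four random fields per well. Three independent experiments, each in triplicate.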
SMILES,apoptotic cells,percentage of necrotic cells
"N#Cc1nn(-c2c(Cl)cc(C(F)(F)F)cc2Cl)c(N)c1[S+]([O-])C(F)(F)F (centres unmarked) [FPN, fipronil]",huge increased,increased to a lesser extent

# Same assay, conditions: 25 μM, 48 h; ratio of percentage of necrotic cells in treated versus untreated cells
row,SMILES,Percent of necrosis in treated vs control cells
1,"COP(=S)(OC)Oc1ccc([N+](=O)[O-])c(C)c1 [FNT, fenitrothion]",4.4
2,"N#Cc1nn(-c2c(Cl)cc(C(F)(F)F)cc2Cl)c(N)c1[S+]([O-])C(F)(F)F (centres unmarked) [FPN, fipronil]",3.2
3,"O=C(NC(=O)c1c(F)cccc1F)Nc1cc(Cl)c(F)c(Cl)c1F [TBZ, teflubenzuron]",3.8

# Test system: Caco-2 cells
# Assay: Intracellular ROS
# Assay type: cell-based, human
# Conditions: 6 h exposure, 25 or 100 μM, vs control, p < 0.05
# Summary of the method: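 Cells were plated at 5 × 10^4/well and grown 48 h in 10% FBS medium, then washed with PBS. They were exposed for 6 h at 37 °C to 25 or 100 μM test compound in HBSS containing 5 μM H2-DCFDA; controls had 0.025% DMSO. After PBS washes, fluorescence was read at ex 485/em 530 nm.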
row,SMILES,"H2O2 production, direction of effect"
1,"COP(=S)(OC)Oc1ccc([N+](=O)[O-])c(C)c1 [FNT, fenitrothion]",strongest effect
2,"N#Cc1nn(-c2c(Cl)cc(C(F)(F)F)cc2Cl)c(N)c1[S+]([O-])C(F)(F)F (centres unmarked) [FPN, fipronil]",strongest effect

# Same assay, conditions: 6 h exposure, p < 0.05
row,SMILES,"H2O2 production, concentration given for the effect"
1,"COP(=S)(OC)Oc1ccc([N+](=O)[O-])c(C)c1 [FNT, fenitrothion]",25 µM
2,"N#Cc1nn(-c2c(Cl)cc(C(F)(F)F)cc2Cl)c(N)c1[S+]([O-])C(F)(F)F (centres unmarked) [FPN, fipronil]",100 µM
3,"O=C(NC(=O)c1c(F)cccc1F)Nc1cc(Cl)c(F)c(Cl)c1F [TBZ, teflubenzuron]",100 µM

# Test system: Caco-2 cells
# Assay: Observation of morphologic changes
# Assay type: cell-based, human
# Conditions: 25 μM, 72 h, phase contrast microscopy
# Summary of the method: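 Cells were seeded at 1.125 × 10^5/well and grown 20 h. They were then exposed to 25 μM test compound for 72 h and morphology was examined by phase-contrast microscopy.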
row,SMILES,morphological changes / cell density
1,"COP(=S)(OC)Oc1ccc([N+](=O)[O-])c(C)c1 [FNT, fenitrothion]",reduction of cell density
2,"N#Cc1nn(-c2c(Cl)cc(C(F)(F)F)cc2Cl)c(N)c1[S+]([O-])C(F)(F)F (centres unmarked) [FPN, fipronil]",reduction of cell density

# Test system: Caco-2 cell monolayer
# Assay: Transepithelial electrical resistance
# Assay type: cell-based, human
# Conditions: 1-25 μM, 10 days, vs control
# Summary of the method: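 Caco-2 were grown on collagen-coated Transwells (2.5 × 10^5 cells/well) for 4 days. They were then exposed apically and basolaterally to 1, 5, 10 or 25 μM test compound or 0.1% DMSO, renewed every 2 days. Resistance was measured at days 0, 3, 7 and 10 and expressed in Ω cm2. Mean ± SEM of 3 independent experiments, each in triplicate.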
row,SMILES,"TEER (J10), direction of effect"
1,"COP(=S)(OC)Oc1ccc([N+](=O)[O-])c(C)c1 [FNT, fenitrothion]",net decrease
2,"N#Cc1nn(-c2c(Cl)cc(C(F)(F)F)cc2Cl)c(N)c1[S+]([O-])C(F)(F)F (centres unmarked) [FPN, fipronil]",failed to produce a clear and noticeable change
3,"O=C(NC(=O)c1c(F)cccc1F)Nc1cc(Cl)c(F)c(Cl)c1F [TBZ, teflubenzuron]",net decrease

# Same assay, conditions: day 10
row,SMILES,"TEER (J10), concentration given for the effect"
1,"COP(=S)(OC)Oc1ccc([N+](=O)[O-])c(C)c1 [FNT, fenitrothion]",10 µM
2,"O=C(NC(=O)c1c(F)cccc1F)Nc1cc(Cl)c(F)c(Cl)c1F [TBZ, teflubenzuron]",5 µM

# Test system: superoxide dismutase (SOD) activity in Caco-2 cells
# Assay: Antioxidant enzyme assay: superoxide dismutase
# Assay type: cell-based, human
# Conditions: 10 days, 1, 5, 10 and 25 μM, vs control
# Summary of the method: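 Supernatant at 105,000 × g from sonicated Caco-2 was used, after 10 days' exposure to 1–25 μM test compound or vehicle. Superoxide came from xanthine–xanthine oxidase, and inhibition of NBT reduction was followed kinetically at 560 nm for 5 min over several protein amounts. One unit inhibits formazan formation by 50%. Specific activity is given as % of control.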
row,SMILES,SOD activity
1,"COP(=S)(OC)Oc1ccc([N+](=O)[O-])c(C)c1 [FNT, fenitrothion]",increase
2,"O=C(NC(=O)c1c(F)cccc1F)Nc1cc(Cl)c(F)c(Cl)c1F [TBZ, teflubenzuron]",no change

# Test system: Alkaline phosphatase activity in Caco-2 cells
# Assay: Alkaline phosphatase assay for cell differentiation
# Assay type: cell-based, human
# Conditions: 1-25 μM, 10 days, vs control, p < 0.01
# Summary of the method: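 Caco-2 seeded at 1.125 × 10^5 cells/well and treated next day with 1, 5, 10 or 25 μM of test compound, or 0.1% DMSO vehicle, for 10 days in 4% FBS medium, renewed every 48 h. Cells were scraped into cold 50 mM Tris pH 7.5 and needle-homogenised. Lysate ALP hydrolysed pNPP over 30 min at pH 10.4, 37 °C; p-nitrophenol read at 405 nm, per mg protein, as % of control.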
row,SMILES,"ALP activity (J10), direction of effect"
1,"COP(=S)(OC)Oc1ccc([N+](=O)[O-])c(C)c1 [FNT, fenitrothion]",decreased ALP activity
2,"N#Cc1nn(-c2c(Cl)cc(C(F)(F)F)cc2Cl)c(N)c1[S+]([O-])C(F)(F)F (centres unmarked) [FPN, fipronil]",decreased ALP activity
3,"O=C(NC(=O)c1c(F)cccc1F)Nc1cc(Cl)c(F)c(Cl)c1F [TBZ, teflubenzuron]",increased its activity

# Same assay, conditions: day 10, p < 0.01
row,SMILES,"ALP activity (J10), concentration given for the effect"
1,"COP(=S)(OC)Oc1ccc([N+](=O)[O-])c(C)c1 [FNT, fenitrothion]",5 µM
2,"N#Cc1nn(-c2c(Cl)cc(C(F)(F)F)cc2Cl)c(N)c1[S+]([O-])C(F)(F)F (centres unmarked) [FPN, fipronil]",10 µM
3,"O=C(NC(=O)c1c(F)cccc1F)Nc1cc(Cl)c(F)c(Cl)c1F [TBZ, teflubenzuron]",5 µM

# Test system: Caco-2 cells
# Assay: MTT cell viability assay
# Assay type: cell-based, human
# Conditions: 3 days-period of exposure
# Summary of the method: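 Caco-2 (passage 25–39) were seeded at 5 × 10^4/well. After 20 h they received 0.1–100 μM test compound, alone or as an equimolar mixture, in 4% FBS medium, renewed every 48 h, for 3, 7 and 10 days. MTT (0.5 mg/ml in RPMI) was added for 4 h at 37 °C and stopped with SDS/NaOH. Absorbance was read at 570/690 nm as % of DMSO control; EC50 was taken from the dose–response curve. Three experiments, each in quadruplicate.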
row,SMILES,concentration at which toxicity was observed
1,"COP(=S)(OC)Oc1ccc([N+](=O)[O-])c(C)c1 [FNT, fenitrothion]",1 µM
2,"O=C(NC(=O)c1c(F)cccc1F)Nc1cc(Cl)c(F)c(Cl)c1F [TBZ, teflubenzuron]",5 µM

# Same assay, conditions: Caco-2 cells, 10 days exposure, 0.1-100 μM, mean ± SEM
row,SMILES,EC50
1,"N#Cc1nn(-c2c(Cl)cc(C(F)(F)F)cc2Cl)c(N)c1[S+]([O-])C(F)(F)F (centres unmarked) [FPN, fipronil]",18.1 ± 0.5 µM

# Same assay, conditions: appeared later (J7)
row,SMILES,concentration at which impact on viability appeared
1,"N#Cc1nn(-c2c(Cl)cc(C(F)(F)F)cc2Cl)c(N)c1[S+]([O-])C(F)(F)F (centres unmarked) [FPN, fipronil]",5 µM

# Same assay, conditions: day 10, p < 0.05
row,SMILES,"Cell viability (J10), concentration given for the effect"
1,"COP(=S)(OC)Oc1ccc([N+](=O)[O-])c(C)c1 [FNT, fenitrothion]",5 µM
2,"N#Cc1nn(-c2c(Cl)cc(C(F)(F)F)cc2Cl)c(N)c1[S+]([O-])C(F)(F)F (centres unmarked) [FPN, fipronil]",5 µM
3,"O=C(NC(=O)c1c(F)cccc1F)Nc1cc(Cl)c(F)c(Cl)c1F [TBZ, teflubenzuron]",5 µM

# Test system: phospho-Akt (Ser473) in Caco-2 cells
# Assay: Western blot analysis of Akt
# Assay type: cell-based, human
# Conditions: 25 μM, compared to control
# Summary of the method: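 Cells at 1.5 × 10^5/well were exposed 20 h after seeding to 25 μM of each test compound or the mixture for 10 days. Lysis was in RIPA with protease and phosphatase inhibitors. 25 μg protein was resolved by SDS-PAGE and blotted to nitrocellulose. Blots were probed overnight at 4 °C with anti-phospho-Akt Ser473 (1/2000) and anti-Akt1/2/3 (1/1000), then detected with 800 nm infrared-dye secondaries and quantified by relative fluorescence. Three independent experiments.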
row,SMILES,level of phospho-Akt (Ser473)
1,"N#Cc1nn(-c2c(Cl)cc(C(F)(F)F)cc2Cl)c(N)c1[S+]([O-])C(F)(F)F (centres unmarked) [FPN, fipronil]",reduced level; also recorded: greatest impact

# Test system: catalase (CAT) activity in Caco-2 cells
# Assay: Antioxidant enzyme assay: catalase
# Assay type: cell-based, human
# Conditions: 10 days, 1, 5, 10 and 25 μM, vs control
# Summary of the method: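 Cells at 1.5 × 10^5/well were exposed next day to 1–25 μM test compound or vehicle, renewed every 48 h. At day 10 they were sonicated in 50 mM phosphate pH 7 with 1 mM EDTA. Catalase was measured in the 105,000 × g (1 h, 4 °C) supernatant as H2O2 decomposition followed at 240 nm for 30 s. Specific activity is given as % of control.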
row,SMILES,CAT activity
1,"O=C(NC(=O)c1c(F)cccc1F)Nc1cc(Cl)c(F)c(Cl)c1F [TBZ, teflubenzuron]",no change

# Test system: Caco-2 cells
# Assay: Lipid peroxidation measurement
# Assay type: cell-based, human
# Conditions: 25 μM, 48 h exposure
# Summary of the method: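 Cells were seeded at 1.25 × 10^5/well and exposed for 48 h to 25 or 100 μM test compound. Culture medium was mixed with HCl and TBA buffer, heated 10 min at 95 °C, ice-cooled and extracted with n-butanol. Absorbance was read at 532 nm. MDA equivalents were calculated from a TMOP calibration curve.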
row,SMILES,TBARS level with respect to control
1,"COP(=S)(OC)Oc1ccc([N+](=O)[O-])c(C)c1 [FNT, fenitrothion]",167.66%
2,"N#Cc1nn(-c2c(Cl)cc(C(F)(F)F)cc2Cl)c(N)c1[S+]([O-])C(F)(F)F (centres unmarked) [FPN, fipronil]",192.45%

# Same assay, conditions: 48 h exposure, p < 0.01
row,SMILES,"Lipid peroxidation, concentration given for the effect"
1,"COP(=S)(OC)Oc1ccc([N+](=O)[O-])c(C)c1 [FNT, fenitrothion]",25 µM
2,"N#Cc1nn(-c2c(Cl)cc(C(F)(F)F)cc2Cl)c(N)c1[S+]([O-])C(F)(F)F (centres unmarked) [FPN, fipronil]",25 µM
3,"O=C(NC(=O)c1c(F)cccc1F)Nc1cc(Cl)c(F)c(Cl)c1F [TBZ, teflubenzuron]",25 µM
